In ChEMBL document CHEMBL1151832, “Structure elucidation at the nanomole scale. 1. Trisoxazole macrolides and thiazole-containing cyclic peptides from the nudibranch Hexabranchus sanguineus” (2009):
Converted amounts (≈) assume the structure as drawn. The source made the active and inactive calls. No cut-off for these calls is given here.

How the values were obtained:
Nakaseomyces glabratus = assay: Antifungal activity against Candida glabrata clinical isolate by broth microdilution method; format: functional
In short: (§1)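 Isolates were maintained on Sabouraud dextrose agar at 30 °C, for 24 h (Candida) or 48 h (C. neoformans). Testing followed the NCCLS broth microdilution method, using 2-fold serial dilutions from DMSO stocks in RPMI-1640 buffered to pH 7.0 with 0.165 M MOPS. Final concentrations were 0.062–64 µg/mL, with amphotericin B as positive control. Replicates were run, and growth was read by OD600. MIC was the lowest concentration giving ≥90% inhibition.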

Cryptococcus neoformans = assay: Antifungal activity against Cryptococcus neoformans var. grubii clinical isolate by broth microdilution method; format: functional
In short: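 Clinical isolate maintained on Sabouraud dextrose agar, 30 °C, 48 h. Susceptibility by NCCLS broth microdilution in RPMI-1640 with 0.165 M MOPS (pH 7.0), using 2-fold dilutions from DMSO stocks spanning 0.062–64 µg/mL final (amphotericin B control 0.0078–8 µg/mL). Replicate wells per run; OD 600 nm read-out; MIC endpoint is the lowest concentration with complete (≥90%) inhibition.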

Candida albicans [1] = assay: Antifungal activity against Candida albicans ATCC 14503 by broth microdilution method; format: functional
In short: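 C. albicans reference strain grown on Sabouraud dextrose agar at 30 °C for 24 h. NCCLS broth microdilution: 2-fold serial dilutions from DMSO stocks in RPMI-1640 buffered to pH 7.0 with 0.165 M MOPS. Final concentrations 0.062–64 µg/mL; amphotericin B control 0.0078–8 µg/mL. Tested in replicate; growth read as OD 600 nm; MIC = lowest concentration giving ≥90% growth inhibition.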

Pichia kudriavzevii = assay: Antifungal activity against fluconazole-resistant Candida krusei clinical isolate by broth microdilution method; format: functional, organism-based; in short: as §1
Candida albicans [2] = assay: Antifungal activity against fluconazole-resistant Candida albicans isolate 96-489 by broth microdilution method
Candida albicans [3] = assay: Antifungal activity against fluconazole-resistant Candida albicans isolate UCDFR1 by broth microdilution method; format: functional, organism-based; in short: as §1
Cryptococcus gattii = assay: Antifungal activity against Cryptococcus neoformans var. gattii clinical isolate by broth microdilution method; format: functional, organism-based; conditions: Cryptococcus bacillisporus; in short: as §1

Row | Compound | MIC (Nakaseomyces glabratus) [µg/mL] | MIC (Cryptococcus neoformans) [µg/mL] | MIC (Candida albicans [1]) [µg/mL] | MIC (Pichia kudriavzevii) | MIC (Candida albicans [2]) | MIC (Candida albicans [3]) | MIC (Cryptococcus gattii)
1 | CO[C@H]([C@H](C)/C=C/N(C)C=O)[C@@H](C)C(=O)CC[C@H](C)[C@H](C[C@@H]1OC(=O)C[C@@H](O)CCC[C@H](O)[C@H](C)[C@H](OC)c2coc(n2)-c2coc(n2)-c2coc(n2)/C=C/CC[C@H]1C)OC | 0.125 (≈ 0.146 µM) | 0.5 (≈ 0.585 µM) | 0.25 (≈ 0.292 µM) |  |  |  | 
2 | CO[C@H]([C@H](C)/C=C/N(C)C=O)[C@@H](C)C(=O)CC[C@H](C)[C@H](C[C@@H]1OC(=O)C[C@@H](OC(N)=O)C[C@H](C)C[C@H](O)[C@H](C)[C@@H](O)c2coc(n2)-c2coc(n2)-c2coc(n2)/C=C/C[C@H](O)[C@H]1C)OC [9-O-DESMETHYL KABIRAMIDE B] | 1 (≈ 1.09 µM) | 2 (≈ 2.19 µM) | 2 (≈ 2.19 µM) | inactive | inactive | inactive | inactive
3 | C[C@@H]1[C@H](O)[C@@H](C)/C=C/C=C/C=C/C=C/C=C/C=C/C=C/[C@H](O[C@@H]2O[C@H](C)[C@@H](O)[C@H](N)[C@@H]2O)C[C@@H]2O[C@](O)(C[C@@H](O)C[C@@H](O)[C@H](O)CC[C@@H](O)C[C@@H](O)CC(=O)O[C@H]1C)C[C@H](O)[C@H]2C(=O)O [AMPHOTERICIN B] | 0.25 (≈ 0.271 µM) | 0.016 (≈ 0.0173 µM) | 0.016 (≈ 0.0173 µM) |  |  |  | 
4 | CO[C@H]([C@H](C)/C=C/N(C)C=O)[C@@H](C)C(=O)CC[C@H](C)[C@H](C[C@@H]1OC(=O)C[C@@H](OC(N)=O)C[C@H](C)C[C@H](O)[C@H](C)[C@@H](OC)c2coc(n2)-c2coc(n2)-c2coc(n2)/C=C/C[C@H](O)[C@H]1C)OC [KABIRAMIDE B] | 0.5 (≈ 0.539 µM) | 1 (≈ 1.08 µM) | 0.5 (≈ 0.539 µM) |  |  |  | 
5 | CO[C@H]([C@H](C)/C=C/N(C)C=O)[C@@H](C)C(=O)CC[C@H](C)[C@H](C[C@@H]1OC(=O)C[C@@H](OC(N)=O)C[C@H](C)C[C@H](O)[C@H](C)[C@@H](OC)c2coc(n2)-c2coc(n2)-c2coc(n2)/C=C/C[C@H](OC)[C@H]1C)OC [KABIRAMIDE C] | 0.25 (≈ 0.265 µM) | 0.125 (≈ 0.133 µM) | 0.016 (≈ 0.017 µM) | Active | Active | Active | Active
